Legend:
Format in all cases: functional
CCRF-CEM = assay: Growth inhibition of human CCRF-CEM cells after 48 hrs; conditions: for CC50: read-out: LC50 (the source's name)
Summary of the method: (§1)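 NCI in vitro disease-oriented human tumor cell line screen. Compounds passing a one-dose primary assay (MCF-7, NCI-H460, SF-268; pass = growth of any line reduced to 32% or less) were tested on the 60-line panel over a 5-log dose range. Compounds were dissolved in DMSO, with under 1% DMSO in final dilutions, and tested in duplicate at 6×10^4 cells/ml. Cells were incubated at 37 °C in 5% CO2 for 48 h, then diluted 10-fold in saline and counted with a Coulter counter, with counts corrected for dilution. Controls held PBS/DMSO at identical dilutions. GI50 was reported per line and as subpanel/full-panel mean-graph midpoint.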

HL-60(TB) = assay: Growth inhibition of human HL-60(TB) cells after 48 hrs; conditions: HL-60, 48 h; for CC50: read-out: LC50 (the source's name)
Summary of the method: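 NCI 60-cell-line screen over a 5-log dose range. Compounds were dissolved in DMSO, final DMSO under 1%. Duplicate wells were seeded at 6×10^4 cells/ml, with PBS/DMSO vehicle controls at identical dilutions. Cells were incubated 48 h at 37 °C in humidified 5% CO2, diluted 10-fold in saline, and counted by Coulter counter with dilution correction. GI50 read-out.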

K562 = assay: Growth inhibition of human K562 cells after 48 hrs; conditions: K562, 48 h; summary of the method: as §1
RPMI-8226 = assay: Growth inhibition of human RPMI8226 cells after 48 hrs; conditions: RPMI-8226, 48 h; for CC50: read-out: LC50 (the source's name); summary of the method: as §1
SF-539 = assay: Growth inhibition of human SF539 cells after 48 hrs; conditions: SF-539, 48 h; summary of the method: as §1
UACC-257 = assay: Growth inhibition of human UACC257 cells after 48 hrs; conditions: UACC-257, 48 h; summary of the method: as §1
MCF7 = assay: Growth inhibition of human MCF7 cells after 48 hrs; conditions: MCF7, 48 h; for CC50: read-out: LC50 (the source's name); summary of the method: as §1
T47D = assay: Growth inhibition of human T47D cells after 48 hrs; summary of the method: as §1
[1] = Growth inhibition of human leukemia cells after 48 hrs; conditions: Leukemia cell; summary of the method: as §1
NSCLC = assay: Growth inhibition of human NSCLC cells after 48 hrs; summary of the method: as §1
[2] = Growth inhibition of human Colon cancer cells after 48 hrs; conditions: Cancer cell lines; summary of the method: as §1
[3] = Growth inhibition of human CNS cancer cells after 48 hrs; conditions: Cancer cell lines; summary of the method: as §1
[4] = Growth inhibition of human melanoma cells after 48 hrs; conditions: Melanoma cell; summary of the method: as §1
[5] = Growth inhibition of human ovarian cancer cells after 48 hrs; conditions: Cancer cell lines; summary of the method: as §1
[6] = Growth inhibition of human renal cancer cells after 48 hrs; conditions: Cancer cell lines; summary of the method: as §1
[7] = Growth inhibition of human prostate cancer cells after 48 hrs; conditions: Cancer cell lines; summary of the method: as §1
[8] = Growth inhibition of human breast cancer cells after 48 hrs; conditions: Cancer cell lines; summary of the method: as §1
SK-MEL-2 = assay: Growth inhibition of human SK-MEL-2 cells after 48 hrs; conditions: SK-MEL-2, 48 h; summary of the method: as §1
[9] = read-out: LC50 (the source's name)

In the case of `O=c1c2cc(I)ccc2nc(-c2cccs2)n1NC(=S)Nc1ccccc1`, the GI50 (CCRF-CEM) is reported as 21 µM, the TGI (CCRF-CEM) is reported as 61 µM and the CC50 (CCRF-CEM) is reported as > 100 µM. The GI50 (HL-60(TB)) was 1 µM, the TGI (HL-60(TB)) was 22 µM and the CC50 (HL-60(TB)) was > 100 µM. For the same compound, the GI50 (K562) was 0.02 µM, the LC50 (concentration killing 50% of cells) (K562) was 75 µM and the TGI (K562) was 10 µM. For the same compound, the GI50 (RPMI-8226) was 19 µM, the TGI (RPMI-8226) was 52 µM and the CC50 (RPMI-8226) was > 100 µM. For the same compound, the GI50 (SF-539) was 34 µM, the TGI (SF-539) was > 100 µM and the CC50 (SF-539; [9]) was > 100 µM. For the same compound, the GI50 (UACC-257) was 17 µM, the LC50 (UACC-257) was > 100 µM and the TGI (UACC-257) was 66 µM. For the same compound, the GI50 (MCF7) was 29 µM, the TGI (MCF7) was 88 µM and the CC50 (MCF7) was > 100 µM. The GI50 (T47D) was 3 µM, the LC50 (T47D) was > 100 µM and the TGI (T47D) was 17 µM. The GI50 [1] was 11.5 µM, the TGI [1] was 38.5 µM and the GI50 (NSCLC) was 24 µM. It also gave a TGI (NSCLC) of 75.2 µM, a GI50 [2] of 29.5 µM and a TGI [2] of 84 µM. It also gave a GI50 [3] of 29.2 µM, a TGI [3] of 81.4 µM and a GI50 [4] of 23.1 µM. For the same compound, the TGI [4] was 62.8 µM, the GI50 [5] was 21.5 µM and the TGI [5] was 77.5 µM. For the same compound, the GI50 [6] was 32.5 µM, the TGI [6] was 84.8 µM and the GI50 [7] was 25.8 µM. For the same compound, the TGI [7] was 76.2 µM, the GI50 [8] was 19.4 µM and the TGI [8] was 60.3 µM.
In the case of `CCCCNC(=O)c1cc(I)ccc1NC(=O)c1cccs1`, the GI50 [1] is reported as 83.8 µM, the TGI [1] is reported as > 100 µM and the GI50 (NSCLC) is reported as 96 µM. For the same compound, the TGI (NSCLC) was > 100 µM, the GI50 [2] was > 100 µM and the TGI [2] was > 100 µM. For the same compound, the GI50 [3] was > 100 µM, the TGI [3] was > 100 µM and the GI50 [4] was > 100 µM. The TGI [4] was > 100 µM, the GI50 [5] was > 100 µM and the TGI [5] was > 100 µM. The GI50 [6] was > 100 µM, the TGI [6] was > 100 µM and the GI50 [7] was > 100 µM. The TGI [7] was > 100 µM, the GI50 [8] was > 100 µM and the TGI [8] was > 100 µM.
In the case of `CCSc1nc(-c2cccs2)nc2ccc(I)cc12`, the TGI [1] is reported as > 100 µM, the GI50 (NSCLC) is reported as 84.2 µM and the TGI (NSCLC) is reported as > 100 µM. For the same compound, the GI50 [2] was 94.6 µM, the TGI [2] was > 100 µM and the GI50 [3] was > 100 µM. The TGI [3] was > 100 µM, the GI50 [4] was > 100 µM and the TGI [4] was > 100 µM. The GI50 [5] was 85.2 µM, the TGI [5] was > 100 µM and the GI50 [6] was > 100 µM. For the same compound, the TGI [6] was > 100 µM, the GI50 [7] was > 100 µM and the TGI [7] was > 100 µM. For the same compound, the GI50 [8] was 71.4 µM and the TGI [8] was > 100 µM.
With `NS(=O)(=O)c1ccc(-n2c(-c3cccs3)nc3ccc(I)cc3c2=O)cc1` the GI50 (CCRF-CEM) was 41 µM, the TGI (CCRF-CEM) was > 100 µM and the CC50 (CCRF-CEM) was > 100 µM. For the same compound, the GI50 (HL-60(TB)) was 20 µM, the TGI (HL-60(TB)) was 64 µM and the CC50 (HL-60(TB)) was > 100 µM. The GI50 (K562) was 37 µM, the LC50 (concentration killing 50% of cells) (K562) was > 100 µM and the TGI (K562) was > 100 µM. For the same compound, the GI50 (RPMI-8226) was 25 µM, the TGI (RPMI-8226) was 62 µM and the CC50 (RPMI-8226) was > 100 µM. For the same compound, the GI50 (SK-MEL-2) was 22 µM, the LC50 (SK-MEL-2) was > 100 µM and the TGI (SK-MEL-2) was 48 µM. The GI50 (UACC-257) was 0.05 µM, the LC50 (UACC-257) was > 100 µM and the TGI (UACC-257) was 19 µM. The GI50 (MCF7) was 23 µM, the TGI (MCF7) was 65 µM and the CC50 (MCF7) was > 100 µM. The GI50 (T47D) was 19 µM, the LC50 (T47D) was 99 µM and the TGI (T47D) was 44 µM. It also gave a GI50 [1] of 35.3 µM, a TGI [1] of 87.7 µM and a GI50 (NSCLC) of 24 µM. It also gave a TGI (NSCLC) of 61.3 µM, a GI50 [2] of 24.8 µM and an LC50 [2] of 87.1 µM. The TGI [2] was 59.3 µM, the GI50 [3] was 30.3 µM and the TGI [3] was 73.8 µM. The GI50 [4] was 17.6 µM, the TGI [4] was 43 µM and the GI50 [5] was 23.5 µM. For the same compound, the TGI [5] was 65.1 µM, the GI50 [6] was 24.7 µM and the TGI [6] was 64.1 µM. For the same compound, the CC50 [6, 9] was 94.1 µM, the GI50 [7] was 22.7 µM and the TGI [7] was 58.9 µM. The GI50 [8] was 23.3 µM and the TGI [8] was 62.5 µM.
In the case of `NNC(=O)COc1nc(-c2cccs2)nc2ccc(I)cc12`, the GI50 (CCRF-CEM) is reported as 20 µM, the TGI (CCRF-CEM) is reported as 88 µM and the CC50 (CCRF-CEM) is reported as > 100 µM. The GI50 (HL-60(TB)) was 38 µM, the TGI (HL-60(TB)) was > 100 µM and the CC50 (HL-60(TB)) was > 100 µM. The GI50 (K562) was 37 µM, the LC50 (concentration killing 50% of cells) (K562) was > 100 µM and the TGI (K562) was > 100 µM. It also gave a GI50 (RPMI-8226) of 16 µM, a TGI (RPMI-8226) of 39 µM and a CC50 (RPMI-8226) of 97 µM. The GI50 (SK-MEL-2) was 25 µM, the LC50 (SK-MEL-2) was > 100 µM and the TGI (SK-MEL-2) was 71 µM. The GI50 (UACC-257) was < 0.01 µM, the LC50 (UACC-257) was > 100 µM and the TGI (UACC-257) was > 100 µM. The GI50 (MCF7) was 16 µM, the TGI (MCF7) was 89 µM and the CC50 (MCF7) was > 100 µM. For the same compound, the GI50 (T47D) was 2 µM, the LC50 (T47D) was > 100 µM and the TGI (T47D) was 22 µM. It also gave a GI50 [1] of 25.4 µM, a TGI [1] of 80.5 µM and a GI50 (NSCLC) of 19.4 µM. It also gave a TGI (NSCLC) of 59.6 µM, a GI50 [2] of 24.3 µM and a TGI [2] of 66.9 µM. It also gave a GI50 [3] of 20.7 µM, a TGI [3] of 62.1 µM and a GI50 [4] of 19.4 µM. For the same compound, the TGI [4] was 51.1 µM, the GI50 [5] was 22.3 µM and the TGI [5] was 72.5 µM. The GI50 [6] was 23.1 µM, the TGI [6] was 71.1 µM and the GI50 [7] was 23.5 µM. It also gave a TGI [7] of 75.3 µM, a GI50 [8] of 18.7 µM and a TGI [8] of 64.7 µM.
With `O=c1[nH]cc(F)c(=O)[nH]1` [FLUOROURACIL] the GI50 [1] was 15.1 µM, the TGI [1] was > 100 µM and the GI50 (NSCLC) was > 100 µM. For the same compound, the TGI (NSCLC) was > 100 µM, the GI50 [2] was 8.37 µM and the TGI [2] was > 100 µM. The GI50 [3] was 72.1 µM, the TGI [3] was > 100 µM and the TGI [4] was > 100 µM. For the same compound, the TGI [5] was > 100 µM, the TGI [6] was > 100 µM and the TGI [7] was > 100 µM. The TGI [8] was > 100 µM.

Source: ChEMBL document CHEMBL1158347, “Substituted quinazolines, part 3. Synthesis, in vitro antitumor activity and molecular modeling study of certain 2-thieno-4(3H)-quinazolinone analogs” (2009)
